Assay results as given in ChEMBL document CHEMBL3044834, “Novel protoporphyrinogen oxidase inhibitors: 3H-pyrazolo[3,4-d][1,2,3]triazin-4-one derivatives” (J Agric Food Chem, 2008).

Legend:
Assay type in all cases: functional
Digitaria sanguinalis [1] = assay: Herbicidal activity against Digitaria sanguinalis (hairy crabgrass) assessed as inhibition of fresh weed plant weight at 1500 g/ha using post-emergence treatment protocol
How it was run: (§1)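 Test compounds made up as emulsions by dissolving in 100 µL N,N-dimethylformamide, then adding a little Tween 20 and water. For post-emergence, weed seedlings at one leaf and one stem were sprayed at the same rates as the pre-emergence test. Fresh weight was recorded 15 days after treatment and expressed as percent inhibition versus controls. All treatments were run in triplicate.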

[2] = tested on: Brassica rapa subsp. oleifera; assay: Herbicidal activity against Brassica rapa subsp. oleifera assessed as inhibition of fresh weed plant weight at 187.5 g/ha using post-emergence treatment protocol; how it was run: as §1
Echinochloa crus-galli [3] = assay: Herbicidal activity against Echinochloa crus-galli (barnyard grass) assessed as inhibition of fresh weed plant weight at 375 g/ha using pre-emergence treatment protocol; how it was run: as §1
Amaranthus retroflexus [4] = assay: Herbicidal activity against Amaranthus retroflexus assessed as inhibition of fresh weed plant weight at 375 g/ha using post-emergence treatment protocol; how it was run: as §1
Amaranthus retroflexus [5] = assay: Herbicidal activity against Amaranthus retroflexus assessed as inhibition of fresh weed plant weight at 750 g/ha using pre-emergence treatment protocol; how it was run: as §1
Echinochloa crus-galli [6] = assay: Herbicidal activity against Echinochloa crus-galli (barnyard grass) assessed as inhibition of fresh weed plant weight at 187.5 g/ha using post-emergence treatment protocol; how it was run: as §1
Digitaria sanguinalis [7] = assay: Herbicidal activity against Digitaria sanguinalis (hairy crabgrass) assessed as inhibition of fresh weed plant weight at 375 g/ha using pre-emergence treatment protocol
[8] = tested on: Brassica rapa subsp. oleifera; assay: Herbicidal activity against Brassica rapa subsp. oleifera assessed as inhibition of fresh weed plant weight at 375 g/ha using pre-emergence treatment protocol
Amaranthus retroflexus [9] = assay: Herbicidal activity against Amaranthus retroflexus assessed as inhibition of fresh weed plant weight at 187.5 g/ha using pre-emergence treatment protocol
Digitaria sanguinalis [10] = assay: Herbicidal activity against Digitaria sanguinalis (hairy crabgrass) assessed as inhibition of fresh weed plant weight at 375 g/ha using post-emergence treatment protocol; how it was run: as §1
[11] = tested on: Brassica rapa subsp. oleifera; assay: Herbicidal activity against Brassica rapa subsp. oleifera assessed as inhibition of fresh weed plant weight at 750 g/ha using post-emergence treatment protocol; how it was run: as §1
Digitaria sanguinalis [12] = assay: Herbicidal activity against Digitaria sanguinalis (hairy crabgrass) assessed as inhibition of fresh weed plant weight at 187.5 g/ha using pre-emergence treatment protocol
Echinochloa crus-galli [13] = assay: Herbicidal activity against Echinochloa crus-galli (barnyard grass) assessed as inhibition of fresh weed plant weight at 1500 g/ha using pre-emergence treatment protocol
Echinochloa crus-galli [14] = assay: Herbicidal activity against Echinochloa crus-galli (barnyard grass) assessed as inhibition of fresh weed plant weight at 187.5 g/ha using pre-emergence treatment protocol; how it was run: as §1
Echinochloa crus-galli [15] = assay: Herbicidal activity against Echinochloa crus-galli (barnyard grass) assessed as inhibition of fresh weed plant weight at 750 g/ha using pre-emergence treatment protocol
Amaranthus retroflexus [16] = assay: Herbicidal activity against Amaranthus retroflexus assessed as inhibition of fresh weed plant weight at 750 g/ha using post-emergence treatment protocol; how it was run: as §1
Echinochloa crus-galli [17] = assay: Herbicidal activity against Echinochloa crus-galli (barnyard grass) assessed as inhibition of fresh weed plant weight at 750 g/ha using post-emergence treatment protocol; how it was run: as §1
Echinochloa crus-galli [18] = assay: Herbicidal activity against Echinochloa crus-galli (barnyard grass) assessed as inhibition of fresh weed plant weight at 375 g/ha using post-emergence treatment protocol; how it was run: as §1
[19] = tested on: Brassica rapa subsp. oleifera; assay: Herbicidal activity against Brassica rapa subsp. oleifera assessed as inhibition of fresh weed plant weight at 1500 g/ha using pre-emergence treatment protocol
Amaranthus retroflexus [20] = assay: Herbicidal activity against Amaranthus retroflexus assessed as inhibition of fresh weed plant weight at 1500 g/ha using post-emergence treatment protocol; how it was run: as §1
[21] = tested on: Brassica rapa subsp. oleifera; assay: Herbicidal activity against Brassica rapa subsp. oleifera assessed as inhibition of fresh weed plant weight at 187.5 g/ha using pre-emergence treatment protocol
[22] = tested on: Brassica rapa subsp. oleifera; assay: Herbicidal activity against Brassica rapa subsp. oleifera assessed as inhibition of fresh weed plant weight at 375 g/ha using post-emergence treatment protocol; how it was run: as §1
Amaranthus retroflexus [23] = assay: Herbicidal activity against Amaranthus retroflexus assessed as inhibition of fresh weed plant weight at 1500 g/ha using pre-emergence treatment protocol
Digitaria sanguinalis [24] = assay: Herbicidal activity against Digitaria sanguinalis (hairy crabgrass) assessed as inhibition of fresh weed plant weight at 750 g/ha using pre-emergence treatment protocol
Amaranthus retroflexus [25] = assay: Herbicidal activity against Amaranthus retroflexus assessed as inhibition of fresh weed plant weight at 375 g/ha using pre-emergence treatment protocol
[26] = tested on: Brassica rapa subsp. oleifera; assay: Herbicidal activity against Brassica rapa subsp. oleifera assessed as inhibition of fresh weed plant weight at 750 g/ha using pre-emergence treatment protocol
Amaranthus retroflexus [27] = assay: Herbicidal activity against Amaranthus retroflexus assessed as inhibition of fresh weed plant weight at 187.5 g/ha using post-emergence treatment protocol; how it was run: as §1
Digitaria sanguinalis [28] = assay: Herbicidal activity against Digitaria sanguinalis (hairy crabgrass) assessed as inhibition of fresh weed plant weight at 1500 g/ha using pre-emergence treatment protocol
Digitaria sanguinalis [29] = assay: Herbicidal activity against Digitaria sanguinalis (hairy crabgrass) assessed as inhibition of fresh weed plant weight at 750 g/ha using post-emergence treatment protocol; how it was run: as §1
Echinochloa crus-galli [30] = assay: Herbicidal activity against Echinochloa crus-galli (barnyard grass) assessed as inhibition of fresh weed plant weight at 1500 g/ha using post-emergence treatment protocol; how it was run: as §1
Digitaria sanguinalis [31] = assay: Herbicidal activity against Digitaria sanguinalis (hairy crabgrass) assessed as inhibition of fresh weed plant weight at 187.5 g/ha using post-emergence treatment protocol; how it was run: as §1
[32] = tested on: Brassica rapa subsp. oleifera; assay: Herbicidal activity against Brassica rapa subsp. oleifera assessed as inhibition of fresh weed plant weight at 1500 g/ha using post-emergence treatment protocol; how it was run: as §1

## C=CCOc1cc(-n2nnc3c(cnn3CC=C)c2=O)c(F)cc1Cl
Digitaria sanguinalis [1]
  inhibition at 1500 g/ha: 23.1%
[2]
  inhibition at 187.5 g/ha: 0%
Echinochloa crus-galli [3]
  inhibition at 375 g/ha: 10%
Amaranthus retroflexus [4]
  inhibition at 375 g/ha: 85.4%
Amaranthus retroflexus [5]
  inhibition at 750 g/ha: 34.4%
Echinochloa crus-galli [6]
  inhibition at 187.5 g/ha: 2.4%
Digitaria sanguinalis [7]
  inhibition at 375 g/ha: 0%
[8]
  inhibition at 375 g/ha: 11.9%
Amaranthus retroflexus [9]
  inhibition at 187.5 g/ha: 1.6%
Digitaria sanguinalis [10]
  inhibition at 375 g/ha: 0%
[11]
  inhibition at 750 g/ha: 2.9%
Digitaria sanguinalis [12]
  inhibition at 187.5 g/ha: 0%
Echinochloa crus-galli [13]
  inhibition at 1500 g/ha: 30.1%
Echinochloa crus-galli [14]
  inhibition at 187.5 g/ha: 6.5%
Echinochloa crus-galli [15]
  inhibition at 750 g/ha: 16.9%
Amaranthus retroflexus [16]
  inhibition at 750 g/ha: 100%
Echinochloa crus-galli [17]
  inhibition at 750 g/ha: 22%
Echinochloa crus-galli [18]
  inhibition at 375 g/ha: 18%
[19]
  inhibition at 1500 g/ha: 30.5%
Amaranthus retroflexus [20]
  inhibition at 1500 g/ha: 100%
[21]
  inhibition at 187.5 g/ha: 9%
[22]
  inhibition at 375 g/ha: 0%
Amaranthus retroflexus [23]
  inhibition at 1500 g/ha: 60.1%
Digitaria sanguinalis [24]
  inhibition at 750 g/ha: 4.3%
Amaranthus retroflexus [25]
  inhibition at 375 g/ha: 27.9%
[26]
  inhibition at 750 g/ha: 16.4%
Amaranthus retroflexus [27]
  inhibition at 187.5 g/ha: 12.2%
Digitaria sanguinalis [28]
  inhibition at 1500 g/ha: 10.5%
Digitaria sanguinalis [29]
  inhibition at 750 g/ha: 11.1%
Echinochloa crus-galli [30]
  inhibition at 1500 g/ha: 32.3%
Digitaria sanguinalis [31]
  inhibition at 187.5 g/ha: 0%
[32]
  inhibition at 1500 g/ha: 10.3%

## C=CCN1C(=O)COc2cc(F)c(-n3nnc4c(cnn4CCC)c3=O)cc21
Digitaria sanguinalis [1]
  inhibition at 1500 g/ha: 52.8%
[2]
  inhibition at 187.5 g/ha: 12.6%
Echinochloa crus-galli [3]
  inhibition at 375 g/ha: 55%
Amaranthus retroflexus [4]
  inhibition at 375 g/ha: 100%
Amaranthus retroflexus [5]
  inhibition at 750 g/ha: 100%
Echinochloa crus-galli [6]
  inhibition at 187.5 g/ha: 1.5%
Digitaria sanguinalis [7]
  inhibition at 375 g/ha: 67.4%
[8]
  inhibition at 375 g/ha: 82.8%
Amaranthus retroflexus [9]
  inhibition at 187.5 g/ha: 67.2%
Digitaria sanguinalis [10]
  inhibition at 375 g/ha: 25%
[11]
  inhibition at 750 g/ha: 78.9%
Digitaria sanguinalis [12]
  inhibition at 187.5 g/ha: 37%
Echinochloa crus-galli [13]
  inhibition at 1500 g/ha: 86.4%
Echinochloa crus-galli [14]
  inhibition at 187.5 g/ha: 42.9%
Echinochloa crus-galli [15]
  inhibition at 750 g/ha: 62.8%
Amaranthus retroflexus [16]
  inhibition at 750 g/ha: 100%
Echinochloa crus-galli [17]
  inhibition at 750 g/ha: 7.3%
Echinochloa crus-galli [18]
  inhibition at 375 g/ha: 2.3%
[19]
  inhibition at 1500 g/ha: 100%
Amaranthus retroflexus [20]
  inhibition at 1500 g/ha: 100%
[21]
  inhibition at 187.5 g/ha: 26.9%
[22]
  inhibition at 375 g/ha: 45.1%
Amaranthus retroflexus [23]
  inhibition at 1500 g/ha: 100%
Digitaria sanguinalis [24]
  inhibition at 750 g/ha: 71.7%
Amaranthus retroflexus [25]
  inhibition at 375 g/ha: 77%
[26]
  inhibition at 750 g/ha: 100%
Amaranthus retroflexus [27]
  inhibition at 187.5 g/ha: 48.8%
Digitaria sanguinalis [28]
  inhibition at 1500 g/ha: 90.7%
Digitaria sanguinalis [29]
  inhibition at 750 g/ha: 33.3%
Echinochloa crus-galli [30]
  inhibition at 1500 g/ha: 20.1%
Digitaria sanguinalis [31]
  inhibition at 187.5 g/ha: 8.3%
[32]
  inhibition at 1500 g/ha: 97.5%
